According to ChEMBL document CHEMBL1158362, “4-Phenoxybutoxy-substituted heterocycles--a structure-activity relationship study of blockers of the lymphocyte potassium channel Kv1.3” (Eur J Med Chem, 2009):

Key:
[1] = target: Potassium voltage-gated channel subfamily A member 3 (Homo sapiens, UniProt P22001); test: Inhibition of Kv1.3 potassium channel expressed in mouse L929 cells by whole cell patch clamp; format: cell-based
Outline: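 Currents were evoked by 500 ms pulses to 40 mV every 45 s. Each compound was run three times at 4–5 concentrations, each on a different cell. IC50 came from a Hill fit of the reduction in area under the current curve.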

[2] = target: Potassium voltage-gated channel subfamily A member 5 (Homo sapiens) (UniProt P22460); test: Inhibition of Kv1.5 potassium channel by whole cell patch clamp
Potassium voltage-gated channel subfamily A member 5 (Homo sapiens), sequence (P22460 whole entry): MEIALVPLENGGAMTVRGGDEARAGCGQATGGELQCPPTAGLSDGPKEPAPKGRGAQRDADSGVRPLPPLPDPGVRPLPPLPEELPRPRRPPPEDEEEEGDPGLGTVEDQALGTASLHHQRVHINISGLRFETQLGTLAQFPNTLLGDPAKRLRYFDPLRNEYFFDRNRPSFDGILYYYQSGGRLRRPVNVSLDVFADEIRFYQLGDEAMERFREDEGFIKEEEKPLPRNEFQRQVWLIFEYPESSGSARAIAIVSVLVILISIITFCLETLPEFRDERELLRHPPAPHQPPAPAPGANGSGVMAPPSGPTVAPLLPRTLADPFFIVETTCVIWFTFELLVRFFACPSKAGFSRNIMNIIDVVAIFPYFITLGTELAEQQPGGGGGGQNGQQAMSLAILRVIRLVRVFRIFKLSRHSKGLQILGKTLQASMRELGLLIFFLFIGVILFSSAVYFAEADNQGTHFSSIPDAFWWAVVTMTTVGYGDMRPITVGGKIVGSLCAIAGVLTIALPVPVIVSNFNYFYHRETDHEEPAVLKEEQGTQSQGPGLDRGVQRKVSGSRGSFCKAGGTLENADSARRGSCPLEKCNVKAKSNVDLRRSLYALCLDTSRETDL
Outline: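 Currents were recorded by whole-cell patch clamp from MEL-C88 cells. Each compound was tested three times at 4–5 concentrations, each experiment on a different cell. IC50 came from a Hill-equation fit of the reduction in area under the current curve.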

[3] = Selectivity for Kv1.3 potassium channel over Kv1.5 potassium channel
[4] = Half life in po dosed rat; format: ADME, organism-based; conditions: in vivo
[5] = Half life in po dosed rhesus monkey; format: ADME, organism-based, Macaca mulatta; conditions: in vivo

Potassium voltage-gated channel subfamily A member 3, sequence (P22001 whole entry): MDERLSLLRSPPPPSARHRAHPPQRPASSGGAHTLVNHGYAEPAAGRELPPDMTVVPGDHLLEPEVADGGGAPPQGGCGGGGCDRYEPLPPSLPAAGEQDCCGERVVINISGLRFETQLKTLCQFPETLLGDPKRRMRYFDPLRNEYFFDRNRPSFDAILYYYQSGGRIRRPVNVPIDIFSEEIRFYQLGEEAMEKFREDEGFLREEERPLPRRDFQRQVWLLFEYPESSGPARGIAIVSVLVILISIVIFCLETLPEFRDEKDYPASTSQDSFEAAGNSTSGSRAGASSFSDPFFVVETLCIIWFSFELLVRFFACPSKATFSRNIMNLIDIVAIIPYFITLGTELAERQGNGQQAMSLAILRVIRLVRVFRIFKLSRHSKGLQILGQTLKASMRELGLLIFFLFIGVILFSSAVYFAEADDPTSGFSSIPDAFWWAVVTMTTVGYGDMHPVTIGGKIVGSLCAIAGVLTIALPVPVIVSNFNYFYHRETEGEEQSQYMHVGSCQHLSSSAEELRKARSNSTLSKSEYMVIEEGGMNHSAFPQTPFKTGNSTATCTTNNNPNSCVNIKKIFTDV

Row | Structure (SMILES) | IC50 [1] [nM] | IC50 [2] [nM] | Ratio IC50 (Kv1.5/Kv1.3) [3] | half-life [4] [h] | half-life [5] [h]
1 | O=C1c2ccccc2C(=O)c2c(OCCCCOc3ccccc3)cccc21 | 7000 | 10000 | 1.43 |  | 
2 | COc1c2ccoc2cc2oc(=O)ccc12 [BERGAPTEN] | 101000 | 177000 | 1.75 |  | 
3 | Cn1c(=O)cc(OCCCCOc2ccccc2)c2ccccc21 | 670 | 1500 |  |  | 
4 | c1ccc(OCCCCOc2ncnc3ccccc23)cc1 |  | 25000 |  |  | 
5 | O=c1c2ccccc2n(CCCCOc2ccccc2)c2occc12 | 1000 | 2000 | 2 |  | 
6 | O=c1ccc2cc3ccoc3c(OCCCCOc3ccccc3)c2o1 | 1000 | 1000 |  |  | 
7 | c1ccc(OCCCCOc2c3ccccc3nc3occc23)cc1 | 1000 | 2000 | 2 |  | 
8 | c1ccc(OCCCCOc2cccc3ccccc23)cc1 | 15000 |  |  |  | 
9 | c1ccc(OCCCCOc2cccc3occc23)cc1 | 650 | 1000 |  |  | 
10 | O=c1ccoc2cc3occc3c(OCCCCOc3ccccc3)c12 | 170 | 200 |  |  | 
11 | COc1cccc2c(=O)c3ccccc3n(CCCCOc3ccccc3)c12 | 165 | 450 | 2.73 |  | 
12 | O=c1cc(OCCCCOc2ccccc2)c2ccccc2o1 | 890 | 1500 | 1.69 |  | 
13 | S=c1ccc2c(OCCCCOc3ccccc3)c3ccoc3cc2o1 | 17 | 380 | 22 |  | 
14 | COc1cc2nc3occc3c(OCCCCOc3ccccc3)c2cc1OC | 150 | 480 | 3.2 |  | 
15 | c1ccc(OCCCCOC2c3ccccc3Oc3ccccc32)cc1 | 12000 | 15000 |  |  | 
16 | O=c1c(OCCCCOc2ccccc2)c(-c2ccccc2)oc2ccccc12 | 1000 | 10000 | 10 |  | 
17 | COc1c2occc2c(OCCCCOc2ccccc2)c2c(=O)cc(C)oc12 | 1500 | 2500 | 1.67 |  | 
18 | COc1c2occc2c(OC)c2c(OCCCCOc3ccccc3)cc(=O)oc12 | 450 | 850 | 1.89 |  | 
19 | c1ccc(OCCCCOc2ccccc2)cc1 | 20000 |  |  |  | 
20 | c1ccc(OCCCCOc2ccnc3ccccc23)cc1 | > 10000 | 3500 | < 0.35 |  | 
21 | O=c1ccc2c(OCCCCOc3ccccc3)c3ccoc3cc2o1 |  | 45 |  | 3 | 6.7
22 | O=c1ccc2c(OCCCCOc3ccccc3)cccc2o1 | 150 | 520 | 3.47 |  | 
23 | Cc1cc(=O)c2c(OCCCCOc3ccccc3)c3ccoc3cc2o1 | 233 | 310 | 1.33 |  | 
24 | COc1c2ccoc2c(OCCCCOc2ccccc2)c2oc(=O)cc(C)c12 | 318 | 280 | 0.88 |  | 
